Laboratory results: ChEMBL document CHEMBL3297699, “Synthesis of novel fluoro analogues of MKC442 as microbicides” (J Med Chem, 2014)

Legend:
[1] = tested on: Human immunodeficiency virus 1; experiment: Antiviral activity against 6-[(3,5-Dimethylphenyl)fluoromethyl]-5-ethyl-1-{[[4-(3-hydroxyprop-1-ynyl)benzyl]oxy]methyl}pyrimidine-2,4(1H,3H)-dione-resistant HIV1 harboring RT 106I, 181C mutant infected in human MT4 cells assessed as inhibition of virus-induced cytopathogenicity after 4 days by MTT assay; type: functional, organism-based; settings: Human immunodeficiency virus 1, MT4
Outline: (§1)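 MT-4 cells grown at 37 °C, 5% CO2 in RPMI-1640 with 10% FCS, penicillin and streptomycin. Compounds taken up in DMSO at […] (stock), then diluted in medium. 1 × 10^4 cells per well with serial compound dilutions, then HIV-1 inoculum sized to give complete cytopathogenicity by day 4. Viability read by MTT. […] Mean of three independent determinations.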

[2] = tested on: Human immunodeficiency virus 1; experiment: Antiviral activity against TMC120-resistant HIV1 harboring RT 100I, 138G mutant infected in human MT4 cells assessed as inhibition of virus-induced cytopathogenicity after 4 days by MTT assay; type: functional, organism-based; settings: Human immunodeficiency virus 1, MT4, 96 h; outline: as §1
[3] = tested on: Human immunodeficiency virus 1; experiment: Antiviral activity against TMC125-resistant HIV1 harboring RT 109M, 138K, 190E mutant infected in human MT4 cells assessed as inhibition of virus-induced cytopathogenicity after 4 days by MTT assay; type: functional, organism-based; settings: Human immunodeficiency virus 1, MT4, 96 h; outline: as §1
[4] = tested on: Human immunodeficiency virus 1; experiment: Antiviral activity against […] HIV1 harboring 103N, 181C mutant infected in human MT4 cells assessed as inhibition of virus-induced cytopathogenicity after 4 days by MTT assay; type: functional, organism-based; settings: Human immunodeficiency virus 1, MT4, 96 h; outline: as §1
[5] = tested on: Human immunodeficiency virus 1; experiment: Antiviral activity against MDR-resistant HIV1 harboring 41L, 74V, 106A, 215Y mutant infected in human MT4 cells assessed as inhibition of virus-induced cytopathogenicity after 4 days by MTT assay; type: functional, organism-based; settings: Human immunodeficiency virus 1, MT4, 96 h; outline: as §1
[6] = tested on: Human immunodeficiency virus 1; experiment: Antiviral activity against zidovudine-resistant HIV1 harboring RT 67N, 70R, 215F, 219Q mutant infected in human MT4 cells assessed as inhibition of virus-induced cytopathogenicity after 4 days by MTT assay; type: functional, organism-based; settings: Human immunodeficiency virus 1, MT4, 96 h; outline: as §1
[7] = Cytotoxicity against human MT4 cells after 96 hrs by MTT assay; type: cell-based
Outline: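 Serial compound dilutions (from DMSO stocks at […]) are added, then cells are held 96 h at 37 °C in humidified 5% CO2. Viability is read by MTT. The value is the concentration reducing proliferation by 50%, as the mean of three independent determinations, run in parallel with the antiviral assays.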

[8] = tested on: Human immunodeficiency virus 1; experiment: Antiviral activity against MC1220-resistant HIV1 harboring RT 100I, 179D, 181C mutant infected in human MT4 cells assessed as inhibition of virus-induced cytopathogenicity after 4 days by MTT assay; type: functional, organism-based; settings: Human immunodeficiency virus 1, MT4, 96 h; outline: as §1
[9] = tested on: Human immunodeficiency virus 1; experiment: Antiviral activity against […] HIV1 harboring Y181C mutant infected in human MT4 cells assessed as inhibition of virus-induced cytopathogenicity after 4 days by MTT assay; type: functional, organism-based; settings: Human immunodeficiency virus 1, MT4, 96 h; outline: as §1
[10] = tested on: Human immunodeficiency virus 1; experiment: Antiviral activity against efavirenz-resistant HIV1 harboring RT 100I, 103R, 179D, 225H mutant infected in human MT4 cells assessed as inhibition of virus-induced cytopathogenicity after 4 days by MTT assay; type: functional, organism-based; settings: Human immunodeficiency virus 1, MT4; outline: as §1
[11] = tested on: Human immunodeficiency virus 1; experiment: Antiviral activity against saquinavir-resistant HIV1 infected in human MT4 cells assessed as inhibition of virus-induced cytopathogenicity after 4 days by MTT assay; type: functional, organism-based; settings: Human immunodeficiency virus 1, MT4, 96 h; outline: as §1
[12] = tested on: Human immunodeficiency virus 1; experiment: Antiviral activity against wild type HIV1 3B infected in human MT4 cells assessed as inhibition of virus-induced cytopathogenicity after 4 days by MTT assay; type: functional, organism-based; settings: Human immunodeficiency virus 1, 3B, MT4, 96 h; outline: as §1
[13] = tested on: Human immunodeficiency virus 1; experiment: Antiviral activity against HIV1 CRF01 infected in human dendritic cells assessed as inhibition of p24 in supernatants; settings: Human immunodeficiency virus 1, CRF01, dendritic cells
[14] = tested on: Human immunodeficiency virus 1; experiment: Antiviral activity against HIV1 MP582 infected in human dendritic cells assessed as inhibition of p24 production; settings: Human immunodeficiency virus 1, MP582, dendritic cells
[15] = Cytotoxicity against human MT4 cells after 40 days by MTT assay; type: cell-based
Outline: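 Mock-infected MT-4 cells at 1 × 10^5 cells/mL, 37 °C, with various compound concentrations for 40 days. One-tenth of the culture is moved every 3−4 days into fresh drug-containing medium at low density to keep growth exponential. Viability is read by MTT at each passage. The value is the maximum concentration still allowing exponential proliferation, as the mean of three determinations.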

[16] = tested on: Human immunodeficiency virus 1; experiment: Antiviral activity against HIV1 MP1033 infected in human dendritic cells assessed as inhibition of p24; settings: Human immunodeficiency virus 1, MP1033, dendritic cells
[17] = tested on: Human immunodeficiency virus 1; experiment: Antiviral activity against HIV1 W5269 infected in human dendritic cells assessed as inhibition of p24 production; settings: Human immunodeficiency virus 1, W5269, dendritic cells
[18] = tested on: Human immunodeficiency virus 1; experiment: Antiviral activity against HIV1 MP1308 infected in human dendritic cells assessed as inhibition of p24; settings: Human immunodeficiency virus 1, MP1308, dendritic cells
[19] = tested on: Human immunodeficiency virus 1; experiment: Antiviral activity against NRTI-resistant HIV1 MP1315 infected in human dendritic cells assessed as inhibition of p24 in supernatants; settings: Human immunodeficiency virus 1, MP1315, dendritic cells
[20] = tested on: Human immunodeficiency virus 1; experiment: Antiviral activity against HIV1 infected in human MT4 cells assessed as lowest compound concentration required to irreversibly knock out vial multiplication treated by chronic treatment measured after 40 days by MTT assay; type: functional
Outline: (§2)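 HIV-1-infected MT-4 cells at high MOI (5−10 CCID50/cell) in 40-day assays. Compound is given continuously (chronic), for only the first 4 h after infection, or for 4 h immediately before infection. Cells are resuspended at 10^5 cells/mL every 4 days. The value is the lowest concentration that irreversibly knocks out HIV-1 multiplication, as the mean of three independent determinations.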

[21] = tested on: Human immunodeficiency virus 1; experiment: Antiviral activity against HIV1 MP634 infected in human dendritic cells assessed as inhibition of p24 in supernatants; settings: Human immunodeficiency virus 1, MP634, dendritic cells
[22] = tested on: Human immunodeficiency virus 1; experiment: Antiviral activity against HIV1 infected in human MT4 cells assessed as lowest compound concentration required to irreversibly knock out vial multiplication treated 4 hrs after infection measured after 40 days by MTT assay; type: functional; outline: as §2
[23] = tested on: Human immunodeficiency virus 1; experiment: Antiviral activity against HIV1 MP411 infected in human dendritic cells assessed as inhibition of p24 in supernatants; settings: Human immunodeficiency virus 1, MP411, dendritic cells
[24] = tested on: Human immunodeficiency virus 1; experiment: Antiviral activity against HIV1 CRF02 infected in human dendritic cells assessed as inhibition of p24 in supernatants; settings: Human immunodeficiency virus 1, CRF02, dendritic cells
[25] = tested on: Human immunodeficiency virus 1; experiment: Antiviral activity against HIV1 infected in human MT4 cells assessed as lowest compound concentration required to irreversibly knock out vial multiplication treated 4 hrs before infection measured after 40 days by MTT assay; type: functional; outline: as §2

| SMILES | EC50 [1] | EC50 [2] | EC50 [3] | EC50 [4] | EC50 [5] | EC50 [6] | CC50 at 96 h [7] | EC50 [8] | EC50 [9] | EC50 [10] | EC50 [11] | EC50 [12] | other results |
| --- | --- | --- | --- | --- | --- | --- | --- | --- | --- | --- | --- | --- | --- |
| Cc1ccnc2c1NC(=O)c1cccnc1N2C1CC1 [NEVIRAPINE] | > 20 µM | 1 µM | > 20 µM | > 10 µM | 3 µM | 0.06 µM | > 100 µM | 4 µM | > 10 µM | > 10 µM | – | – | – |
| C=C(C)COCn1c(C(F)c2cc(C)cc(C)c2)c(CC)c(=O)[nH]c1=O (configuration not stated) | – | – | – | 7 µM | 3.4 µM | 0.07 µM | 40 µM | – | 0.4 µM | 4 µM | 3.8 µM | 0.008 µM | – |
| C=CCOCn1c(C(F)c2cc(C)cc(C)c2)c(CC)c(=O)[nH]c1=O (configuration not stated) | – | – | – | 1.6 µM | – | 0.05 µM | 64 µM | – | 0.2 µM | 2 µM | 4.2 µM | 0.004 µM | – |
| Cc1cc(C#N)cc(C)c1Oc1nc(Nc2ccc(C#N)cc2)nc(N)c1Br [ETRAVIRINE] | 0.1 µM | 0.07 µM | 0.2 µM | 0.01 µM | 0.001 µM | 0.001 µM | – | 0.03 µM | 0.01 µM | 0.3 µM | – | – | – |
| CCc1c(C(F)c2cc(C)cc(C)c2)n(COCc2ccc(I)cc2)c(=O)[nH]c1=O (configuration not stated) | – | – | – | 2 µM | 1.5 µM | 0.3 µM | 43 µM | – | 0.2 µM | 1.4 µM | 1.2 µM | 0.4 µM | – |
| CCOCn1c(Cc2ccccc2)c(C(C)C)c(=O)[nH]c1=O [EMIVIRINE] | – | – | – | > 100 µM | 1.5 µM | 0.08 µM | > 100 µM | – | > 10 µM | 100 µM | 0.06 µM | – | – |
| CCc1c(C(F)c2cc(C)cc(C)c2)[nH]c(=O)n(COCc2ccc(I)cc2)c1=O (configuration not stated) | – | – | – | > 100 µM | > 100 µM | 11 µM | > 100 µM | – | > 100 µM | > 100 µM | 23 µM | 9 µM | – |
| Cc1c(C(C)c2c(F)cccc2F)nc(N(C)C)[nH]c1=O (configuration not stated) | 0.7 µM | 2 µM | 3 µM | > 20 µM | 0.01 µM | 0.004 µM | ≥ 100 µM | 3 µM | 0.8 µM | 2 µM | 0.01 µM | 0.002 µM | EC99 [13]: 0.001 µM; EC99 [14]: 0.001 µM; MNTC at 960 h [15]: 30 µM; EC99 [16]: 0.01 µM; EC99 [17]: 0.01 µM; EC99 [18]: 0.01 µM; EC99 [19]: ≤ 0.0001 µM; Activity [20]: <0.1 µM; EC99 [21]: 0.1 µM; Activity [22]: <5 µM; EC99 [23]: 0.01 µM; EC99 [24]: 0.01 µM; Activity [25]: <5 µM |
| CC(C)(C)NC(=O)[C@@H]1C[C@@H]2CCCC[C@@H]2CN1C[C@@H](O)[C@H](Cc1ccccc1)NC(=O)[C@H](CC(N)=O)NC(=O)c1ccc2ccccc2n1 | 0.02 µM | 0.02 µM | 0.01 µM | 0.01 µM | 0.02 µM | 0.01 µM | 15 µM | 0.01 µM | 0.02 µM | 0.01 µM | 0.09 µM | 0.02 µM | – |
| Cc1cn([C@H]2C[C@H](N=[N+]=[N-])[C@@H](CO)O2)c(=O)[nH]c1=O [ZIDOVUDINE] | 0.01 µM | 0.01 µM | 0.008 µM | 0.01 µM | 0.2 µM | 0.2 µM | – | 0.009 µM | 0.02 µM | 0.01 µM | – | 0.01 µM | – |
| CCOCn1c(C(F)c2cc(C)cc(C)c2)c(CC)c(=O)[nH]c1=O (configuration not stated) | – | – | – | 2 µM | – | 0.04 µM | 85 µM | – | 0.3 µM | 6 µM | 9 µM | 0.005 µM | – |
| Cc1cc(C)c(Nc2ccnc(Nc3ccc(C#N)cc3)n2)c(C)c1 [DAPIVIRINE] | 0.1 µM | > 20 µM | > 20 µM | 0.05 µM | 0.002 µM | 0.001 µM | 2 µM | 0.1 µM | 0.04 µM | 0.2 µM | 0.003 µM | 0.003 µM | EC99 [13]: 0.01 µM; MNTC at 960 h [15]: 0.3 µM; EC99 [16]: 0.01 µM; EC99 [18]: 0.01 µM; EC99 [19]: 0.0001 µM; Activity [20]: 0.1 µM; EC99 [21]: 0.01 µM; Activity [22]: >20 µM; EC99 [23]: 0.01 µM; EC99 [24]: 0.01 µM; Activity [25]: >20 µM |
| O=C1Nc2ccc(Cl)cc2[C@@](C#CC2CC2)(C(F)(F)F)O1 [EFAVIRENZ] | 0.06 µM | 0.09 µM | 7 µM | 0.08 µM | 0.004 µM | 0.002 µM | – | 0.1 µM | – | 6 µM | – | – | EC99 [13]: 0.01 µM; EC99 [16]: 0.01 µM; EC99 [17]: 0.01 µM; EC99 [18]: 0.01 µM; EC99 [19]: ≤ 0.0001 µM; EC99 [21]: 0.01 µM; EC99 [24]: 0.01 µM |
| CCc1c(C(F)c2cc(C)cc(C)c2)n(COCc2ccc(C#CC=O)cc2)c(=O)[nH]c1=O (configuration not stated) | – | – | – | 14 µM | 2.3 µM | 0.1 µM | 27 µM | – | 0.4 µM | 2.4 µM | 5.2 µM | 0.08 µM | – |
